Measured values as given in ChEMBL document CHEMBL1122314, “Acute effects of alkylating agents on canine renal function: specifically designed synthetic maleimides” (J Med Chem, 1983).
Activity calls are given as the source filed them. The calls are words filed in the database; no cut-off is given here.

Legend:
Canis familiaris [1] = assay: The changes in canine renal function that were monitored over the 2-h interval following 20 umol/kg renal arterial administration; no change; format: functional, organism-based; conditions: Canis lupus familiaris
[2] = Half life period with Glutathione (GSH); activity expressed in terms of rx, no rx means no reaction; format: ADME
[3] = Half life period with L-Lys; activity expressed in terms of rx, no rx means no reaction; format: ADME
Canis familiaris [4] = assay: The changes in canine renal function that were monitored over the 2-h interval following 73 umol/kg intravenous administration.; format: functional, Canis lupus familiaris
Procedure, shortened: (§1)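 Dogs received the maleimide into the jugular vein at 73.0 or 146 µmol/kg over 10 min, dissolved in 0.9% saline with an equivalent amount of NaHCO3. Urine was collected in 10-min periods for 2 h. Read-outs were urine flow, urinary pH, GFR (inulin clearance), and Na, K (flame photometry) and Cl excretion. Each value is the change from the immediately preceding pretreatment period, analysed by Dunnett's test.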

Canis familiaris [5] = assay: The changes in canine renal function that were monitored over the 2-h interval following 20 umol/kg renal arterial administration; NC=no change; format: functional, organism-based; conditions: Canis lupus familiaris
Canis familiaris [6] = assay: The changes in canine renal function that were monitored over the 2-h interval following 146 umol/kg intravenous administration.; format: functional, Canis lupus familiaris; procedure, shortened: as §1

| SMILES | Change (Canis familiaris [1]) | other results |
| --- | --- | --- |
| O=C(O)c1ccc(N2C(=O)C=CC2=O)cc1 | inactive | – |
| CC1=C(C)C(=O)N(c2ccc(C(=O)NCC(=O)O)cc2)C1=O | inactive | T1/2 [2]: No RX; T1/2 [3]: No RX |
| O=C(O)CNC(=O)c1ccc(N2C(=O)C=CC2=O)cc1 | – | Change (Canis familiaris [4]): ~-5; Change (Canis familiaris [5]): inactive |
| CC1=CC(=O)N(c2ccc(C(=O)O)cc2)C1=O | inactive | – |
| CC1=CC(=O)N(c2ccc(C(=O)O)cc2C)C1=O | inactive | Change (Canis familiaris [6]): 5 |
| CC1=CC(=O)N(c2ccc(C(=O)NCC(=O)O)cc2)C1=O | inactive | – |
| CC1=C(C)C(=O)N(c2ccc(C(=O)O)cc2)C1=O | inactive | – |
